Calls of active or inactive are those of the source. The rule behind the calls is not given here.
Tests used:
RAW264.7 [1] = test: Cytotoxicity against mouse RAW264.7 cells after 24 hrs by MTT assay in the presence of LPS; assay type: cell-based; conditions: RAW264.7, 24 h
RAW264.7 [2] = test: Cytotoxicity against mouse RAW264.7 cells after 24 hrs by MTT assay in the absence of LPS; assay type: cell-based; conditions: RAW264.7, 24 h
Method in brief: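 RAW264.7 cells at 5 × 10⁴/well, exposed to a range of concentrations in serum-free medium for 24 h. MTT (5 mg/mL in saline) added for a further 4 h, formazan dissolved in DMSO, absorbance read at 540 nm. Viability expressed relative to the blank control.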

Mus musculus = test: Antiinflammatory activity in ICR mouse assessed as decrease in carrageenan-induced paw edema at 10 mg/kg, ip administered 30 mins prior to carrageenan-challenge measured at 4 hrs relative to vehicle treated control; assay type: functional; conditions: route intraperitoneal
Method in brief: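 Male ICR mice dosed i.p. 30 min before subplantar injection of freshly prepared 1% carrageenan suspension into the right hind paw. Footpad thickness measured with a gauge caliper at 1, 2, 3, 4 and 5 h. Inhibition calculated from increase in paw thickness versus the control group; mean (SEM), n = 5.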

[3] = target: T1, Nitric oxide synthase, inducible (Mus musculus, UniProt P29477); test: Inhibition of iNOS in mouse RAW264.7 cells assessed as inhibition of LPS-induced nitric oxide production for 2 hrs by DAF-FMDA dye based fluorometric assay; assay type: cell-based
T1 sequence (P29477 whole entry): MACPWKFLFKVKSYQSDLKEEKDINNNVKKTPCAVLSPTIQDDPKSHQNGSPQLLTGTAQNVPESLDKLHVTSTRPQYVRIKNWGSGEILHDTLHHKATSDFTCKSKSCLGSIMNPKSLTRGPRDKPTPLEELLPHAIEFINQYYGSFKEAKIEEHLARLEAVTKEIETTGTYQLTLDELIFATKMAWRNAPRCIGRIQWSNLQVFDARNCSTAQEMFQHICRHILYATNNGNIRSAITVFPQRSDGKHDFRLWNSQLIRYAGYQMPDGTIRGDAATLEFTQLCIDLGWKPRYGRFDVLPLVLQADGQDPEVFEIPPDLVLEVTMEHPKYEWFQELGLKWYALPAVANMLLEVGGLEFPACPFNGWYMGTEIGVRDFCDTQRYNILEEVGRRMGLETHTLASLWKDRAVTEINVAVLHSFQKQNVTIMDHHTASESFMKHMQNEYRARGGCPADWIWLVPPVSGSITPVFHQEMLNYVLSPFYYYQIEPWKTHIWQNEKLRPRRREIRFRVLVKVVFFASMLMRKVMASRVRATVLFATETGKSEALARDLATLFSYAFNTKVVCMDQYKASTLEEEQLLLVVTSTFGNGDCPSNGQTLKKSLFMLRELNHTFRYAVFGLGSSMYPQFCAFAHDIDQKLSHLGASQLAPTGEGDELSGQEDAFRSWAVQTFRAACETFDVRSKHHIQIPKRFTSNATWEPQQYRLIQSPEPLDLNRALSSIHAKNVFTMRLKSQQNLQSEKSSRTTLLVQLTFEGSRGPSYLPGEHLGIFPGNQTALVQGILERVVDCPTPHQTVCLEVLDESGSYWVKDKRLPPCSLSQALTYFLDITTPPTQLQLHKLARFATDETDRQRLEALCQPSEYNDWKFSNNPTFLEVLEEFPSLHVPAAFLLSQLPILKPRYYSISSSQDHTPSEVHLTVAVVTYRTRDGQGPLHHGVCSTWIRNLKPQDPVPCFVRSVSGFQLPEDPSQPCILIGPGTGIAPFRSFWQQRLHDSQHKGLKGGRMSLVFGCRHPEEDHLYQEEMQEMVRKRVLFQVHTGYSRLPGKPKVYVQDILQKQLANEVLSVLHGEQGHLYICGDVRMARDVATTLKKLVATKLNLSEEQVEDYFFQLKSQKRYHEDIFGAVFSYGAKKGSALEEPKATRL

Rattus norvegicus [4] = test: Antiarthritic activity in Lewis rat adjuvant-induced arthritis model assessed as decrease in complete Freund's adjuvant-induced suppression of histopathological changes at 25 mg/kg/day, po for 14 days post inflammation development signs by Hematoxylin and eosin staining; assay type: functional, organism-based
Method in brief: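 CFA-induced arthritis in male Lewis rats, dosed orally each day for 14 d after a 7 d vehicle lead-in. Animals sacrificed, foot pads fixed in neutral buffered formal saline and embedded in paraffin. 5 µm sections stained with H&E and examined under the microscope.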

Rattus norvegicus [5] = test: Antiarthritic activity in Lewis rat adjuvant-induced arthritis model assessed as decrease in complete Freund's adjuvant-induced weight loss administered daily oral doses for 14 days post inflammation development signs; assay type: functional, organism-based
Method in brief: (§1)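 Male Lewis rats, 12 weeks old, six per group, injected with CFA at the tail base. Vehicle (2% Tween 80/0.5% methylcellulose) given orally for 7 d until full joint inflammation, then randomized and dosed orally daily for 14 d at 10 or 25 mg/kg. Arthritis scored daily on hind paw erythema, swelling, joint tenderness, movement and posture. Body weight tracked; means ± S.E.M.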

Rattus norvegicus [6] = test: Antiarthritic activity in Lewis rat adjuvant-induced arthritis model assessed as decrease in complete Freund's adjuvant-induced arthritis administered daily oral doses for 14 days post inflammation development signs; assay type: functional, organism-based; method in brief: as §1

| SMILES | IC50 [3] [µM] | IC50 (RAW264.7 [1]) [µM] | IC50 (RAW264.7 [2]) [µM] | inhibition in vivo at 10 mg/kg (Mus musculus) [%] | inhibition (Rattus norvegicus [4]) | inhibition (Rattus norvegicus [5]) | inhibition (Rattus norvegicus [6]) |
| --- | --- | --- | --- | --- | --- | --- | --- |
| COc1ccc2c(c1)c(CC(=O)O)c(C)n2C(=O)c1ccc(Cl)cc1 [INDOMETHACIN] | 20 | > 80 | > 80 | 45.8 |  |  |  |
| COc1ccc(/C=C/C(=O)c2ccc3c(c2O)C=CC(C)(C)O3)cc1OC | 7.9 | > 80 | > 80 | 52.4 | Active | Active | Dose-dependent effect |
| CC1(C)C=Cc2c(ccc(C(=O)/C=C/c3ccc(Br)cc3)c2O)O1 | 17.8 | > 80 | > 80 | 27.6 |  |  |  |

The next molecules have a lower IC50 [3] than those just listed; values first:

| IC50 [3] [µM] | SMILES | IC50 (RAW264.7 [1]) [µM] | IC50 (RAW264.7 [2]) [µM] | inhibition in vivo at 10 mg/kg (Mus musculus) [%] | inhibition (Rattus norvegicus [4]) | inhibition (Rattus norvegicus [5]) | inhibition (Rattus norvegicus [6]) |
| --- | --- | --- | --- | --- | --- | --- | --- |
| 5.4 | CC1(C)C=Cc2c(ccc(C(=O)/C=C/c3cccc(F)c3)c2O)O1 | > 80 | > 80 | 9 |  |  |  |
| 6.2 | COc1cc(/C=C/C(=O)c2ccc3c(c2O)C=CC(C)(C)O3)cc(OC)c1OC | > 80 | > 80 | 34.4 |  |  |  |

Reference: ChEMBL document CHEMBL2040708, “Rational design, synthesis, and pharmacological properties of pyranochalcone derivatives as potent anti-inflammatory agents” (Eur J Med Chem, 2012)
